A selection: hits, their analogues and other compounds. The true share with any hit is near 4.9%.
STAT3 blocker: STAT3 signaling inhibition. U3A cells, IL-6 STAT3-luciferase reporter, luminescence; host cell line lacks STAT1. AID 862. inhibition, % at 5.5 µM. actives 0.89% (n = 190,000);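 active = inhibition above the mean inhibition across all screened compounds plus 3 SD, cut at about 44% in these data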
STAT1 act: increases IFN-gamma driven STAT1 reporter signal. NIH 3T3 STAT1-luciferase reporter, luminescence; 100% = IFN-gamma alone, no compound. activation (% of control), % at 5.5 µM. actives 2.6% (n = 200,000);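 active = activation above the screen-wide mean activation plus 3 SD, cut at about 130% in these data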
STAT1 inh: STAT1 signaling inhibition; inhibition, % at 5.5 µM; actives 0.35% (n = 200,000); NIH 3T3 STAT1-luciferase reporter, IFN-gamma, luminescence;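 active = inhibition above a set limit, the mean inhibition across all tested compounds plus 3 SD, cut at about 34% in these data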
APP 5'UTR act: activates APP 5'UTR luciferase reporter; SH-SY5Y APP 5'UTR luciferase reporter, luminescence; zero percent = DMSO vehicle wells; activation, % at 2 µM; actives 1% (n = 190,000);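 active = activation above a set limit, based on mean plus 3 SD of controls, cut at about 140% in these data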
STAT3 act: increases IL-6 driven STAT3 reporter signal; U3A cells, IL-6 STAT3-luciferase reporter, luminescence; 100% = signal with IL-6 EC80 alone; activation (% of control), % at 5.6 µM; actives 0.91% (n = 190,000); AID 871;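 active = activation above the screen-wide mean of compound activation plus 3 SD, cut at about 130% in these data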
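System – human U3A cells carrying STAT3-luciferase construct · Probe or stimulus – Interleukin-6, 33 ng/mL · Schedule – compound 1 h, then IL-6 6 h at 37 °C · Signal – luminescence from STAT3-driven luciferase reporter · Evaluation – percent of IL-6-only median luminescence · Benchmarks – IL-6-only high control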
NF-kB neuron act: compounds increasing NF-kB expression in human neuronal cells. NF-kB reporter expression; hits give high values. AID 1239. fold change at 12.5 µM. actives 1.6% (n = 190,000); in the data active = fold change above about 3.3
STAT1 act conf: STAT1 activation, confirmation assay; shares compounds with STAT1 act; NIH 3T3 STAT1-luciferase reporter, IFN-gamma potentiation, luminescence; 100% = IFN-gamma EC80 alone, no compound; activation (% of control), % at 5.7 µM; actives 97% (n = 1,200);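 active = activation above a set limit carried over from the earlier primary STAT1 screen, cut at about 140% in these data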
NFkB act STAT1ct: activates NF-kappaB, counter-screen to STAT1 activators; shares compounds with STAT1 act; HEK293T NF-kB luciferase reporter, TNF-alpha stimulated, luminescence; 100% = TNF-alpha with vehicle only; activation (% of control), % at 5.7 µM; actives 43% (n = 1,200); AID 1306;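 active = activation above the mean of solvent-only control wells plus 3 SD, set per campaign, cut at about 130% in these data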;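 also: TNF-alpha given at a submaximal dose yielding about 80% of full reporter signal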
STAT3 act STAT1c: human STAT3 activation in STAT1 activator counter-screen | U3A cells STAT3-luciferase reporter, IL-6, luminescence; cells lack STAT1; 100 = IL-6 alone, no compound effect | activation (% of control), % at 5.7 µM | AID 1316 | actives 46% (n = 1,200) | shares compounds with STAT1 act;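 active = activation above the solvent-only control well mean plus 3 SD, set per plate batch, cut at about 110% in these data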;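 also: higher means more STAT3 reporter activation so hits are non-selective activators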
Large screens that a line does not name were inactive (follow-up assays come after a bar, where shown).

CCOc1ccccc1-c1nc(-c2ccc(C)nc2OC)no1	STAT1 act 153 | STAT1 act conf 167 | NFkB act STAT1ct inactive | STAT3 act STAT1c 114
O=C(Nc1ccon1)c1ccc(OC2CCCC2)cc1	STAT1 act 154.6, NF-kB neuron act 4.48 | STAT1 act conf 166.3 | NFkB act STAT1ct inactive | STAT3 act STAT1c 113.6
O=C(Nc1cccc(S(=O)(=O)N2CCCCCC2)c1)c1ccc2ccccc2n1	none
CC(=O)OCC1(C)CN(c2ccccc2)N(C(=O)c2ccc(F)cc2)C1=O (configuration not stated)	none
COc1ccc(C(=O)N=c2sccn2C)cc1	none
O=C(CN(Cc1cccs1)C(=O)CCC(=O)Nc1ccccn1)NCc1ccccc1	none
O=C(NNC(=O)c1cccc(Br)c1)Nc1ccc(Cl)cc1	none
Clc1cccc(-c2nnc(-c3ccccc3)o2)c1	STAT1 act 156, APP 5'UTR act 136, NF-kB neuron act 8.8 | STAT1 act conf 209 | NFkB act STAT1ct inactive | STAT3 act STAT1c inactive
O=C(CSc1ccc(Cl)cc1)Nc1cccc(-c2nnc(-c3ccco3)o2)c1	none
CCCCNC(=O)CNC(=S)N(CCCN1CCOCC1)Cc1cccs1	none
O=c1oc2ccccc2cc1-c1nnc(NCc2ccco2)s1	STAT1 act 154, APP 5'UTR act 147, NF-kB neuron act 5.4 | STAT1 act conf 188 | NFkB act STAT1ct 139 | STAT3 act STAT1c 112
CCC(=O)Nc1cccc(NC(=S)NC(=O)c2cc3ccccc3o2)c1	STAT1 act 157, APP 5'UTR act 153 | STAT1 act conf 235 | NFkB act STAT1ct inactive | STAT3 act STAT1c 111
Cc1occc1C(=O)Nc1cc(C(C)(C)C)on1	STAT1 act 152, APP 5'UTR act 148, NF-kB neuron act 4.5 | STAT1 act conf 191 | NFkB act STAT1ct inactive | STAT3 act STAT1c 122
C=C(C)CSc1nncn1/N=C/c1ccc(OC)cc1	STAT1 act 153.3 | STAT1 act conf 165.4 | NFkB act STAT1ct inactive | STAT3 act STAT1c 128.4
CCOc1ccc(-c2nnn(CC(=O)NCc3ccccc3)n2)cc1	none
Cc1c(C(=O)Nc2cccc(N(C)S(C)(=O)=O)c2)cccc1[N+](=O)[O-]	none
O=[N+]([O-])c1cc(/C=N/N2CCN(c3ccccc3)CC2)ccc1Cl	none
Cc1ccc(Nc2nc3ccccc3s2)cc1	STAT1 act 192 | STAT1 act conf 259 | NFkB act STAT1ct 137 | STAT3 act STAT1c inactive
O=C(Nc1ccccc1)c1ccc(S(=O)(=O)N2CCOCC2)cc1	none
O=C(CN1CCC(NC(=O)c2ccco2)CC1)Nc1cccc2ccccc12	none
CN(C)c1nc(N)nc(CSc2nc3cc(Cl)ccc3o2)n1	STAT1 act 152.2 | STAT1 act conf 141.9 | NFkB act STAT1ct inactive | STAT3 act STAT1c inactive
O=C(O)c1ccc(-c2nc(-c3ccc(Cl)cc3)cs2)cc1	STAT1 act 181, APP 5'UTR act 241, NF-kB neuron act 6.3 | STAT1 act conf 241 | NFkB act STAT1ct 135 | STAT3 act STAT1c 135
Cc1ccsc1/C=N/NC(=O)c1sccc1C	STAT1 act 153.3, APP 5'UTR act 135.9 | STAT1 act conf 173.4 | NFkB act STAT1ct inactive | STAT3 act STAT1c 111.7
CCNCCNC(=O)c1c(O)c2ccccc2n(CC)c1=O	none
C/C(N)=C(/C#N)C(=O)COC(=O)c1oc2ccccc2c1COC(C)C	none
Nc1ccc2nn(-c3ccccc3)nc2c1	STAT1 act 155 | STAT1 act conf 203 | NFkB act STAT1ct inactive | STAT3 act STAT1c inactive
COC(=O)CC(NS(=O)(=O)c1cccs1)c1ccccc1Cl (configuration not stated)	none

Assay outcomes from PubChem BioAssay.
